For test [1], the target named is DNA-directed RNA polymerase subunit beta (Escherichia coli K-12) (UniProt P0A8V2). The test can be described thus: Percent inhibition at a concentration of 100 ug/mL of RNA polymerase isolated from Escherichia coli K12 (Sigma).
Test [2] concerns Bacteroides thetaiotaomicron. The test can be described thus: Minimum inhibitory concentration against Bacteroides thetaiotaomicron ATCC 29741; 0.2-0.8. In kind it is functional. The method in brief: (§1)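 Anaerobic MICs by 2-fold dilution in Wilkens-Chalgren broth, reported in micrograms/milliliter.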
Test [3] has as its system Bacteroides fragilis. The test can be described thus: Minimum inhibitory concentration against Bacteroides fragilis ATCC 25285; 0.1-0.8. The class given is functional. The method in brief:
as §1

The test system of test [4] is Clostridium perfringens. The test can be described thus: Minimum inhibitory concentration against Clostridium perfringens ATCC 13124; 0.05-0.1. The class given is functional. The gist of the method: (§2)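 Anaerobic MIC by 2-fold dilution in Wilkens-Chalgren broth; values in µg/mL.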
For test [5], the system named is Clostridioides difficile. Put plainly: Minimum inhibitory concentration against Clostridium difficile ATCC 9689; 1.6-3.1. In kind it is functional. The gist of the method: as §1
Test [6] has as its system Clostridioides difficile. Put plainly: Minimum inhibitory concentration against Clostridium difficile ATCC 9689. The class given is functional. The method in brief: as §1
For another test, the system named is Pseudomonas aeruginosa. Put plainly: Minimum inhibitory concentration (MIC) against the cell line Pseudomonas aeruginosa A5007. In kind it is functional. The method in brief:
(§3)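 Aerobic MICs by 2-fold dilution on brain–heart infusion agar, reported in micrograms/milliliter.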

For test [7], the system named is Bacteroides thetaiotaomicron. The test can be described thus: Minimum inhibitory concentration against Bacteroides thetaiotaomicron ATCC 29741. The class given is functional. The gist of the method:
as §1

Test [8] relates to Staphylococcus aureus. Put plainly: Compound is evaluated for cross resistance with DNA gyrase subunit A or B against Staphylococcus aureus 730A. In kind it is functional. The method in brief:
(§4)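 Aerobic MIC by 2-fold dilution on brain–heart infusion agar; values in µg/mL.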

Test [9] concerns Staphylococcus epidermidis. Put plainly: Minimum inhibitory concentration (MIC) against the strain Staphylococcus epidermidis 3519.
Another test concerns Streptococcus pyogenes. Put plainly: Minimum inhibitory concentration (MIC) against the cell line Streptococcus pyogenes EES61. In kind it is functional. The method in brief: as §3
Test [10] relates to Bacteroides fragilis. Put plainly: Compound is evaluated for cross resistance with DNA gyrase subunit A or B against Bacteroides fragilis ATCC 25285. In kind it is functional.
For test [11], the system named is Staphylococcus aureus. The test can be described thus: Compound is evaluated for cross resistance with DNA gyrase subunit A or B against Staphylococcus aureus 337-113 (norfloxacin-resistant). The class given is functional. The gist of the method: as §4
A further test concerns Streptococcus equinus. The test can be described thus: Minimum inhibitory concentration (MIC) against the cell line Streptococcus bovis A5169. The class given is functional. The method in brief: as §3
For test [12], the system named is Staphylococcus aureus. The test can be described thus: Minimum inhibitory concentration (MIC) against the cell line Staphylococcus aureus ATCC 6538P. The class given is functional. The method in brief: as §3
The subject of test [13] is Clostridium perfringens. Put plainly: Minimum inhibitory concentration against Clostridium perfringens ATCC 13124. In kind it is functional. The gist of the method: as §2
The next test deals with Micrococcus luteus. Put plainly: Minimum inhibitory concentration (MIC) against the cell line Micrococcus luteus ATCC 4698. In kind it is functional. The method in brief:
as §3

Test [14] concerns Staphylococcus aureus. Put plainly: Minimum inhibitory concentration (MIC) against the cell line Staphylococcus aureus A5177. The class given is functional. The method in brief:
as §3

The test system of test [15] is Bacteroides fragilis. Put plainly: Minimum inhibitory concentration against Bacteroides fragilis ATCC 25285. The class given is functional. The gist of the method: as §1
In test [16] the test system is Staphylococcus aureus. The test can be described thus: Compound is evaluated for cross resistance with DNA gyrase subunit A or B against Staphylococcus aureus 45CR-1 (coumermycin resistant). The class given is functional. The gist of the method:
as §4

For test [17], the system named is Bacteroides fragilis. Put plainly: Compound is evaluated for cross resistance with DNA gyrase subunit A or B against Bacteroides fragilis TirR (tirandamycin resistant). The class given is functional.
In test [18] the test system is Staphylococcus aureus. The test can be described thus: Minimum inhibitory concentration (MIC) against the cell line Staphylococcus aureus CMX 686B. In kind it is functional. The gist of the method:
as §3

For test [19], the system named is Staphylococcus aureus. Put plainly: Compound is evaluated for cross resistance with DNA gyrase subunit A or B against Staphylococcus aureus 45. In kind it is functional. The gist of the method: as §4
Test [20] relates to Escherichia coli. The test can be described thus: Minimum inhibitory concentration (MIC) against the cell line Escherichia coli H560. In kind it is functional. The gist of the method: as §3
Test [21] deals with Escherichia coli. Put plainly: Minimum inhibitory concentration (MIC) against the cell line Escherichia coli juhl. In kind it is functional. The gist of the method:
as §3

The subject of test [22] is Staphylococcus aureus. Put plainly: Minimum inhibitory concentration (MIC) against the cell line Staphylococcus aureus 45. In kind it is functional. The method in brief: as §3

Converted amounts (≈) assume the structure as drawn. Bounds are passed on as bounds.

Sequence of DNA-directed RNA polymerase subunit beta (Escherichia coli K-12) (P0A8V2 whole entry, looked up): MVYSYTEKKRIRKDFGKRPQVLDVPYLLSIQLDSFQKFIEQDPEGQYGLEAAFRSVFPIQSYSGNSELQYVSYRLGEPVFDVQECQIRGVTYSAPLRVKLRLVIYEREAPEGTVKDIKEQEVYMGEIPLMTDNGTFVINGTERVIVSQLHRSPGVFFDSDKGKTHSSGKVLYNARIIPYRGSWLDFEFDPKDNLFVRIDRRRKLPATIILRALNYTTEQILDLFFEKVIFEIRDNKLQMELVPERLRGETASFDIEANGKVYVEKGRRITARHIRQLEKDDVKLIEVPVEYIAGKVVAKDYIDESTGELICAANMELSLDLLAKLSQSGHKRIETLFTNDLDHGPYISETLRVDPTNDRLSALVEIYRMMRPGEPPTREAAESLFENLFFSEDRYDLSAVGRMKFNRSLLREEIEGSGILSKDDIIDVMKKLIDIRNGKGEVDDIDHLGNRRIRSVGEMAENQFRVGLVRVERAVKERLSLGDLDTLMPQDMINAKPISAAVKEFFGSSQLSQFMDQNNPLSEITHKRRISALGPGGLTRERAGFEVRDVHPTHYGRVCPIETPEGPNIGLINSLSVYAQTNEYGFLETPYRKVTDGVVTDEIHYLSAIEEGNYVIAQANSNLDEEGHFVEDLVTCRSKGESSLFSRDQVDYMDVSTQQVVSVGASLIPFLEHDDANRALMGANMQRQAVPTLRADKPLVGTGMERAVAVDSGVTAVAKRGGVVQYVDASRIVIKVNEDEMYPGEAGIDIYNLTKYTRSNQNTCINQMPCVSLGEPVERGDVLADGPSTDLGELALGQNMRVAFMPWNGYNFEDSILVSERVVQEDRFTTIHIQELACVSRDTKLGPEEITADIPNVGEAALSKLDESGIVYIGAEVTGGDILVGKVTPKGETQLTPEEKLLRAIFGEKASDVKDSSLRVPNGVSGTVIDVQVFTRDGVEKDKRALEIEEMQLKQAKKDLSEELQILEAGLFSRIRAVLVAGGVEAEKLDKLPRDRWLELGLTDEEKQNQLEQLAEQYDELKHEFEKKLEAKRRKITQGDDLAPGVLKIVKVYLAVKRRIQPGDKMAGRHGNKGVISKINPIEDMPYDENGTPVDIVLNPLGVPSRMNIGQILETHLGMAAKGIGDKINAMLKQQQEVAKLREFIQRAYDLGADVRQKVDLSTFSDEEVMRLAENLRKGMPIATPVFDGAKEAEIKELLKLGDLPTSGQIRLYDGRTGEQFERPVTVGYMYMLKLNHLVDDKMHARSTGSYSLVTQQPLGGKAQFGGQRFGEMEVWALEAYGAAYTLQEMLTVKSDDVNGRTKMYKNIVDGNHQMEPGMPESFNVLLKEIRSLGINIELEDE

In test [1], `CC(/C=C/C(O)=C1\C(=O)CNC1=O)=C\[C@@H](C)C1OC2(C)OC(C(=O)[C@@H]3O[C@@]32C)C1C` (stereo not given in full) returned an inhibition of 50%. The MIC in test [2] is 0.2 µg/mL (≈ 0.479 µM); with Bacteroides fragilis [3] it was 0.1 µg/mL (≈ 0.24 µM); against Clostridium perfringens [4], not above 0.05 µg/mL; against Clostridioides difficile [5], 1.6 µg/mL (≈ 3.83 µM).
Turning to `CC(/C=C/C(=O)C1=C(O)CN(C)C1=O)=C\c1ccc2ccccc2c1`, the MIC in the test with Clostridioides difficile [6] was less than 0.5 µg/mL; against Pseudomonas aeruginosa, 100 µg/mL (≈ 300 µM); in [7], 31 µg/mL (≈ 93 µM); in the test on Staphylococcus aureus [8], 0.25 µg/mL (≈ 0.75 µM); in test [9], 1.56 µg/mL (≈ 4.68 µM); in the test with Streptococcus pyogenes, 50 µg/mL (≈ 150 µM). Also, the MIC against Bacteroides fragilis [10] was 0.5 µg/mL (≈ 1.5 µM); against Staphylococcus aureus [11] it was 0.25 µg/mL (≈ 0.75 µM); against Streptococcus equinus it was 200 µg/mL (≈ 600 µM); against Staphylococcus aureus [12] it was 1.56 µg/mL (≈ 4.68 µM); in the test on Clostridium perfringens [13] it was 2 µg/mL (≈ 6 µM); in the test with Micrococcus luteus it was 1.56 µg/mL (≈ 4.68 µM). Further, the MIC with Staphylococcus aureus [14] was 1.56 µg/mL (≈ 4.68 µM); in the test on Bacteroides fragilis [15], less than 0.5 µg/mL; with Staphylococcus aureus [16], 0.25 µg/mL (≈ 0.75 µM); in the test with Bacteroides fragilis [17], 0.5 µg/mL (≈ 1.5 µM); in the test with Staphylococcus aureus [18], 1.56 µg/mL (≈ 4.68 µM); with Staphylococcus aureus [19], 0.25 µg/mL (≈ 0.75 µM). Also, the results for the MIC in the test with Escherichia coli [20], with Escherichia coli [21] and in the test on Staphylococcus aureus [22] were 200 µg/mL (≈ 600 µM), 200 µg/mL (≈ 600 µM) and 1.56 µg/mL (≈ 4.68 µM), respectively. The molecule also had an inhibition in test [1] of 12.3%.
Take `CO[C@@H]1[C@@H](OC(=O)c2ccc(C)[nH]2)[C@@H](O)[C@@H](Oc2ccc3c(O)c(NC(=O)c4c[nH]c(C(=O)Nc5c(O)c6ccc(O[C@H]7OC(C)(C)[C@H](OC)[C@@H](OC(=O)c8ccc(C)[nH]8)[C@H]7O)c(C)c6oc5=O)c4C)c(=O)oc3c2C)OC1(C)C` [COUMERMYCIN]: the MIC in the test with Staphylococcus aureus [8] came out at 0.008 µg/mL (≈ 0.00721 µM); in the test on Staphylococcus aureus [11], 0.008 µg/mL (≈ 0.00721 µM); against Staphylococcus aureus [16] it was 4 µg/mL (≈ 3.6 µM); with Staphylococcus aureus [19], 0.008 µg/mL (≈ 0.00721 µM).
Turning to `CN1CCN(c2cc3c(cc2F)c(=O)c(C(=O)O)cn3-c2ccc(F)cc2)CC1` [DIFLOXACIN], the MIC against Staphylococcus aureus [8] is 0.25 µg/mL (≈ 0.626 µM); against Staphylococcus aureus [11] it was 4 µg/mL (≈ 10 µM); in the test on Staphylococcus aureus [16], 0.25 µg/mL (≈ 0.626 µM); in the test on Staphylococcus aureus [19], 0.25 µg/mL (≈ 0.626 µM).

These data come from ChEMBL document CHEMBL1124461, “Aromatic dienoyl tetramic acids. Novel antibacterial agents with activity against anaerobes and staphylococci” (J Med Chem, 1989).
